# Data taken from ChEMBL document CHEMBL4813946, “Discovery of novel 4-azaaryl-N-phenylpyrimidin-2-amine derivatives as potent and selective FLT3 inhibitors for acute myeloid leukaemia with FLT3 mutations” (Eur J Med Chem, 2021).
# Calls of active or inactive are those of the source. No cut-off for these calls is given here.
# Tests used:
# [1] = molecular target: Cyclin-dependent kinase 1/cyclin B1 (Homo sapiens, UniProt P06493); assay: Inhibition of CDK1/cyclin B (unknown origin) using histone 1 protein substrate incubated for 120 mins measured after 40 mins incubation under dark by ADP-glo based luminescence assay; assay type: protein-complex assay
# Chain of Cyclin-dependent kinase 1/cyclin B1 (P06493 whole entry): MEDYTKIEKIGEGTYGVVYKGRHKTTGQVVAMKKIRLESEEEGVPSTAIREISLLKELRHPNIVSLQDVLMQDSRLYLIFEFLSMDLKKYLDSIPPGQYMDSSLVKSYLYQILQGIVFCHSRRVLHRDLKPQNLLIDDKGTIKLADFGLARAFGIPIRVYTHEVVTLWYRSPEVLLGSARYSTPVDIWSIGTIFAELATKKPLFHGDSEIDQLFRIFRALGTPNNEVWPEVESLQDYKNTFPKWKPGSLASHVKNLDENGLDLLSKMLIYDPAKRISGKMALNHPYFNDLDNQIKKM
# Chain of Cyclin-dependent kinase 1/cyclin B1 (P14635 whole entry, further chain): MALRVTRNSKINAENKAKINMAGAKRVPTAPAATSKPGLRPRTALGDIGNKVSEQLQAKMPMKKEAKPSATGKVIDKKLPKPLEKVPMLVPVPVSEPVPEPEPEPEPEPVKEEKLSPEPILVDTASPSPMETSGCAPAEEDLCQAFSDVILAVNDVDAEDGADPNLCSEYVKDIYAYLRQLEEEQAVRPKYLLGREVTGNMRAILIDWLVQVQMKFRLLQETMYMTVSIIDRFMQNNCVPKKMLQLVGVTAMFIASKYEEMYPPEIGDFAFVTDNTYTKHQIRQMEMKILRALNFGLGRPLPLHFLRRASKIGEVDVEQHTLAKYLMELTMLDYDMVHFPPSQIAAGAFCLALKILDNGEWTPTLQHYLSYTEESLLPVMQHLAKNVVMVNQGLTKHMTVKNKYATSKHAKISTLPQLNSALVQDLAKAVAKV
# Summary of the method: (§1)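 In-house ADP-Glo assay with 2 mM DMSO stocks. Kinases were CDK1/cyclin B at 1 nM, CDK2/cyclin E1 at 10 nM and CDK7/cyclin H/MAT1 at 40 nM. Substrate was histone 1 for CDK1 and CDK2, and a RNA pol II CTD peptide for CDK7. Compound at 8–10 concentrations, 1:3 serial, final DMSO 0.5%. Reactions ran 60–120 min at room temperature, then ADP-Glo reagent 40 min in the dark, then detection reagent 40 min, read by luminescence. Ki was derived from IC50 by Cheng-Prusoff.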
# CDK7/Cyclin H/MNAT1 = CDK7/Cyclin H/MNAT1 (Homo sapiens, UniProt P50613); assay: Inhibition of CDK7/cyclin H/MAT1 (unknown origin) using HYSPTSPSYSPTSPSYSPTSPSKKKK-O substrate incubated for 120 mins measured after 40 mins incubation under dark by ADP-glo based luminescence assay; assay type: protein-complex assay; summary of the method: as §1
# Chain of CDK7/Cyclin H/MNAT1 (P51946 whole entry): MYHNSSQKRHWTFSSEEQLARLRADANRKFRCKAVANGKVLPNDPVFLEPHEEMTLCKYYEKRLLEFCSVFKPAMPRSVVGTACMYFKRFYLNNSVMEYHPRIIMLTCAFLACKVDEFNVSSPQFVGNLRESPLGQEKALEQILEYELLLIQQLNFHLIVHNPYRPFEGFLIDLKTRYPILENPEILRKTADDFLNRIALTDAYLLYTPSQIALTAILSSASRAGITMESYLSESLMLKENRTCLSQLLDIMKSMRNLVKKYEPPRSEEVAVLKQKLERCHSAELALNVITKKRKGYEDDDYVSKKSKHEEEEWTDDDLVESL
# Chain of CDK7/Cyclin H/MNAT1 (P50613 whole entry): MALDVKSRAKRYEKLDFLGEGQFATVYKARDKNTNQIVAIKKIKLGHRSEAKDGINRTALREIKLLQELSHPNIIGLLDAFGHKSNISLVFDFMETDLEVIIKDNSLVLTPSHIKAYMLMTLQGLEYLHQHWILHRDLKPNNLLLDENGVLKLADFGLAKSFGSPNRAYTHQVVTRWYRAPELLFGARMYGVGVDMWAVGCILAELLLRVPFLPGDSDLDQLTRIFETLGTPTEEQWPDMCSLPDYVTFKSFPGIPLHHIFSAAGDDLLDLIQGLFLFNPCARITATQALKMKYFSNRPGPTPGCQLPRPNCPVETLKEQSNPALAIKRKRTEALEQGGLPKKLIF
# Chain of CDK7/Cyclin H/MNAT1 (P51948 whole entry, further chain): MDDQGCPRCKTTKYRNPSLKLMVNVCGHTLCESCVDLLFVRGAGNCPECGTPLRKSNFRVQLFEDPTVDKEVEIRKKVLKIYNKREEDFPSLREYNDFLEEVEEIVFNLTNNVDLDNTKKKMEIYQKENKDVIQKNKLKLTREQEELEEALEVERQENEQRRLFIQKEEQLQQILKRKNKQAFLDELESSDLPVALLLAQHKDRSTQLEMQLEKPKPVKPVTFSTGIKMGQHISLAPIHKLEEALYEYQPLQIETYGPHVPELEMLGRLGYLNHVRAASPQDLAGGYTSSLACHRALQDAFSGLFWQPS
# MV4-11 [2] = assay: Antiproliferative activity against human MV4-11 cells incubated for 72 hrs by resazurin assay; assay type: functional
# Summary of the method: (§2)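 Cells seeded and pre-incubated 24 h at 37 °C, 5% CO2, then given a five-fold dilution series of compound (from 10 mM DMSO stock) in medium, in triplicate. Resazurin added after 72 h exposure, 4 h in dark at 37 °C. Fluorescence read at 570/585 nm, normalised to DMSO vehicle. GI50 by non-linear regression; mean ± SD of at least two replicates.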
# [3] = molecular target: Receptor-type tyrosine-protein kinase FLT3 (Homo sapiens, UniProt P36888, F594-R595INSR); assay: Inhibition of FLT3 F594_R595insR mutant (unknown origin) incubated for 120 mins by ADP-glo based luminescence assay
# Chain of Receptor-type tyrosine-protein kinase FLT3 (P36888 whole entry, looked up, stated change not applied): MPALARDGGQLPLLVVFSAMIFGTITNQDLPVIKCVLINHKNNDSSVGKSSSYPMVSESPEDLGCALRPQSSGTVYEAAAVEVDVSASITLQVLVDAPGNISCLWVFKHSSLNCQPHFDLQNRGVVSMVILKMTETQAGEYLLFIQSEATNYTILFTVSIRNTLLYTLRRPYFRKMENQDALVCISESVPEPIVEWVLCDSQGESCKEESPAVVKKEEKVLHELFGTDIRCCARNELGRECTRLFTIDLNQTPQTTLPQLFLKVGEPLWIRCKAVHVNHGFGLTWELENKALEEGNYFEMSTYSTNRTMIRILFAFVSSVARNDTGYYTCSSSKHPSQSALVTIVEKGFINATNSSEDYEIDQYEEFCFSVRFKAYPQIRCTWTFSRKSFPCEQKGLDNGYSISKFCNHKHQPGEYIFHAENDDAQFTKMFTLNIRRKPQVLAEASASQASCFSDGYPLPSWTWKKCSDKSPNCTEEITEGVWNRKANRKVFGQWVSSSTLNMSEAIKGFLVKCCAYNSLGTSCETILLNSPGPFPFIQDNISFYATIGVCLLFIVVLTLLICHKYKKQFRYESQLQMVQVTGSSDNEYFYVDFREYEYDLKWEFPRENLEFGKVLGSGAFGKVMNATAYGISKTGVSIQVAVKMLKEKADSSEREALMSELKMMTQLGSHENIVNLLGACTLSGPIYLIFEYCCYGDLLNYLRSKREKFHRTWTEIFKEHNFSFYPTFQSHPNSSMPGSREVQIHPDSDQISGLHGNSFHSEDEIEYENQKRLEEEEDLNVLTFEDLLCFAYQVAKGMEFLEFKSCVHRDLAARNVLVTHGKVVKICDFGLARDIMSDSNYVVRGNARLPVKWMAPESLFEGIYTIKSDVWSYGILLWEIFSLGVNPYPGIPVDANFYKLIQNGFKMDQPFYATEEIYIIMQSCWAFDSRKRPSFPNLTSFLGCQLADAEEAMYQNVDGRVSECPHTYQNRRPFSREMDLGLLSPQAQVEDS
# [4] = Antiproliferative activity against human MOLM-13 cells harboring FLT3-ITD mutant assessed as reduction in cell viability after 72 hrs by resazurin assay; assay type: functional; details: MOLM-13, 72 h; summary of the method: as §2
# MV4-11 [5] = assay: Induction of apoptosis in human MV4-11 cells assessed as viable cells at 1 x GI50 concentration incubated for 24 hrs by annexin V-FITC and propidium iodide staining based flow cytometry (reference value: 84.68 %); assay type: functional
# MV4-11 [6] = assay: Induction of apoptosis in human MV4-11 cells assessed as early apoptotic cells at 5 x GI50 concentration incubated for 24 hrs by annexin V-FITC and propidium iodide staining based flow cytometry (reference value: 2.12 %); assay type: functional
# MV4-11 [7] = assay: Induction of apoptosis in human MV4-11 cells assessed as early apoptotic cells at 20 x GI50 concentration incubated for 24 hrs by annexin V-FITC and propidium iodide staining based flow cytometry (reference value: 2.12 %); assay type: functional
# MV4-11 [8] = assay: Induction of apoptosis in human MV4-11 cells assessed as late apoptotic cells at 1 x GI50 concentration incubated for 48 hrs by annexin V-FITC and propidium iodide staining based flow cytometry (reference value: 6.59 %); assay type: functional
# MV4-11 [9] = assay: Induction of apoptosis in human MV4-11 cells assessed as early apoptotic cells at 5 x GI50 concentration incubated for 48 hrs by annexin V-FITC and propidium iodide staining based flow cytometry (Rvb =1.08 %); assay type: functional
# MV4-11 [10] = assay: Induction of apoptosis in human MV4-11 cells assessed as necrotic cells at 10 x GI50 concentration incubated for 48 hrs by annexin V-FITC and propidium iodide staining based flow cytometry (reference value: 0.45 %); assay type: functional
# U-937 [11] = assay: Induction of apoptosis in human U937 cells assessed as late apoptotic cells at 5 x GI50 concentration incubated for 24 hrs by annexin V-FITC and propidium iodide staining based flow cytometry (Rvb =10.30 %); assay type: functional
# U-937 [12] = assay: Induction of apoptosis in human U937 cells assessed as viable cells at 10 x GI50 concentration incubated for 24 hrs by annexin V-FITC and propidium iodide staining based flow cytometry (reference value: 86.80 %); assay type: functional
# U-937 [13] = assay: Induction of apoptosis in human U937 cells assessed as necrotic cells at 20 x GI50 concentration incubated for 24 hrs by annexin V-FITC and propidium iodide staining based flow cytometry (reference value: 10.30 %); assay type: functional
# U-937 [14] = assay: Induction of apoptosis in human U937 cells assessed as viable cells at 20 x GI50 concentration incubated for 24 hrs by annexin V-FITC and propidium iodide staining based flow cytometry (reference value: 85.68 %); assay type: functional
# [15] = molecular target: Receptor-type tyrosine-protein kinase FLT3 (Homo sapiens) (UniProt P36888); assay: Inhibition of FLT3-mediated signalling pathway in human MV4-11 cells assessed as inhibition of ERK phosphorylation upto 20 x GI50 concentration incubated for 6 hrs by western blot analysis; assay type: cell-based
# Chain of Receptor-type tyrosine-protein kinase FLT3 (Homo sapiens) (P36888 whole entry): as the sequence (P36888 whole entry, looked up, stated change not applied) above
# Summary of the method: (§3)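 Cells lysed in phosphate lysis buffer with protease inhibitors and protein quantified. Western blots probed phospho and total STAT5, AKT, ERK, S6RP and eIF4E, plus full-length and cleaved PARP and caspase-3, with β-actin as loading control. At least two independent experiments.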
# [16] = molecular target: Receptor-type tyrosine-protein kinase FLT3 (Homo sapiens) (UniProt P36888); assay: Inhibition of FLT3-mediated signalling pathway in human MV4-11 cells assessed as inhibition of AKT phosphorylation upto 20 x GI50 concentration incubated for 6 hrs by western blot analysis; assay type: cell-based; summary of the method: as §3
# [17] = molecular target: Receptor-type tyrosine-protein kinase FLT3 (Homo sapiens) (UniProt P36888); assay: Inhibition of FLT3-mediated signalling pathway in human MV4-11 cells assessed as inhibition of eIF4E phosphorylation upto 20 x GI50 concentration incubated for 6 hrs by western blot analysis; assay type: cell-based; summary of the method: as §3
# [18] = molecular target: Receptor-type tyrosine-protein kinase FLT3 (Homo sapiens) (UniProt P36888); assay: Inhibition of FLT3-mediated signalling pathway in human MV4-11 cells assessed as increase in caspase 3 expression upto 20 x GI50 concentration incubated for 6 hrs by western blot analysis; assay type: cell-based; summary of the method: as §3
# U-937 [19] = assay: Induction of apoptosis in human U937 cells assessed as late apoptotic cells at 1 x GI50 concentration incubated for 48 hrs by annexin V-FITC staining based flow cytometry (reference value: 9.82 %); assay type: functional
# U-937 [20] = assay: Induction of apoptosis in human U937 cells assessed as necrotic cells at 1 x GI50 concentration incubated for 48 hrs by annexin V-FITC staining based flow cytometry (reference value: 1.16 %); assay type: functional
# U-937 [21] = assay: Induction of apoptosis in human U937 cells assessed as late apoptotic cells at 5 x GI50 concentration incubated for 48 hrs by annexin V-FITC staining based flow cytometry (Rvb =9.82 %); assay type: functional
# U-937 [22] = assay: Induction of apoptosis in human U937 cells assessed as late apoptotic cells at 10 x GI50 concentration incubated for 48 hrs by annexin V-FITC staining based flow cytometry (reference value: 9.82 %); assay type: functional
# U-937 [23] = assay: Antiproliferative activity against human U-937 cells harboring wild type/low FLT3 assessed as reduction in cell viability after 72 hrs by resazurin assay; assay type: functional; summary of the method: as §2
# [24] = molecular target: Receptor-type tyrosine-protein kinase FLT3 (Homo sapiens) (UniProt P36888); assay: Inhibition of FLT3-mediated signalling pathway in human U-937 cells assessed as inhibition of ERK phosphorylation upto 20 x GI50 concentration incubated for 6 hrs by western blot analysis; assay type: cell-based; summary of the method: as §3
# [25] = molecular target: Receptor-type tyrosine-protein kinase FLT3 (Homo sapiens) (UniProt P36888); assay: Inhibition of FLT3-mediated signalling pathway in human U-937 cells assessed as inhibition of AKT phosphorylation upto 20 x GI50 concentration incubated for 6 hrs by western blot analysis; assay type: cell-based; summary of the method: as §3
# [26] = molecular target: Receptor-type tyrosine-protein kinase FLT3 (Homo sapiens) (UniProt P36888); assay: Inhibition of FLT3-mediated signalling pathway in human U-937 cells assessed as inhibition of eIF4E phosphorylation upto 20 x GI50 concentration incubated for 6 hrs by western blot analysis; assay type: cell-based; summary of the method: as §3
smiles,measurement,setting,value
CC(=O)N1CCN(c2ccc(Nc3nccc(-c4cn(C)c5ncccc45)n3)cc2)CC1,Ki,[1],> 5000 nM
same,Ki,CDK7/Cyclin H/MNAT1,> 5000 nM
same,GI50,MV4-11 [2],74 nM
same,Ki,[3],54 nM
same,GI50,[4],23 nM
same,Activity,MV4-11 [5],81.75%
same,Activity,MV4-11 [6],1.91%
same,Activity,MV4-11 [7],3.51%
same,Activity,MV4-11 [8],6.95%
same,Activity,MV4-11 [9],3.06%
same,Activity,MV4-11 [10],1.48%
same,Activity,U-937 [11],9.79%
same,Activity,U-937 [12],85.8%
same,Activity,U-937 [13],10.43%
same,Activity,U-937 [14],85.3%
same,inhibition,[15],Active
same,inhibition,[16],Active
same,inhibition,[17],Active
same,Activity,[18],Active
same,Activity,U-937 [19],9.22%
same,Activity,U-937 [20],1.4%
same,Activity,U-937 [21],8.16%
same,Activity,U-937 [22],12.02%
same,GI50,U-937 [23],> 10000 nM
same,inhibition,[24],Active
same,inhibition,[25],Active
same,inhibition,[26],Active
